ChEMBL document CHEMBL1955787, “Design and synthesis of novel magnolol derivatives as potential antimicrobial and antiproliferative compounds” (Eur J Med Chem, 2012)
Converted amounts (≈) assume the structure as drawn. The source made the active and inactive calls. No cut-off for these calls is given here.

What was measured:
Enterococcus [1] = assay: Antibacterial activity against vancomycin-resistant Enterococcus after 24 hrs by micro dilution method; type: functional
In short: (§1)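 Broth microdilution in Mueller Hinton broth, two-fold serial dilutions, final 0.25 to 256 µg mL-1. Inoculum from 24 h culture in saline, set to 0.5 McFarland, diluted to a final 5 × 10^6 CFU mL-1. Plates held at 37 °C for 24 h and read by eye. MIC is the lowest concentration with no turbidity.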

MOLT-4 = assay: Antiproliferative activity against human MOLT4 cells after 48 hrs by sulforhodamine B assay; type: functional, cell-based; settings: MOLT-4, 48 h
In short: (§2)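 Sulforhodamine B assay following NCI guidelines. Log-phase cells seeded at 10^4 cells/well and allowed to attach for 24 h at 37 °C, 5% CO2. Exposed 48 h to 1:10 serial dilutions, four replicate wells per condition. Fixed with 50% cold TCA for 1 h at 4 °C, stained, dye dissolved in tris buffer, OD read at 540 nm. Blank-subtracted growth expressed relative to untreated (100%) and reported as IC50.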

Enterococcus [2] = assay: Antibacterial activity against vancomycin-resistant Enterococcus treated for 24 hrs followed by compound treated at 2 to 16 times MIC measured after 24 hrs by micro dilution method; type: functional
In short: (§3)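 MBC taken from the same 24 h microdilution plates (Mueller Hinton broth, final inoculum 5 × 10^6 CFU mL-1, 37 °C). […] Spots were incubated 24 h and colonies counted. MBC is the lowest concentration giving a 3 log drop from the starting inoculum.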

HL-60 = assay: Antiproliferative activity against human HL60 cells after 48 hrs by sulforhodamine B assay; type: functional, cell-based; settings: HL-60, 48 h; in short: as §2
Staphylococcus aureus [3] = assay: Antibacterial activity against methicillin-resistant Staphylococcus aureus 15187 treated for 24 hrs followed by compound treated at 2 to 16 times MIC measured after 24 hrs by micro dilution method; type: functional; settings: Staphylococcus aureus, 15187, 24 h; in short: as §3
Staphylococcus aureus [4] = assay: Antibacterial activity against Staphylococcus aureus ATCC 29213 after 24 hrs by micro dilution method; type: functional; settings: ATCC 29213, 24 h
In short: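 Broth microdilution in Mueller Hinton broth. Inoculum from a 24 h culture in saline, set to 0.5 McFarland and diluted to a final 5 × 10^6 CFU mL-1. Two-fold serial dilutions, final 0.25–256 µg mL-1. Incubated 37 °C for 24 h and read visually. MIC is the lowest concentration with no turbidity.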

PC-3 = assay: Antiproliferative activity against human PC3 cells after 48 hrs by sulforhodamine B assay; type: functional, cell-based; settings: PC-3, 48 h; in short: as §2
Staphylococcus aureus [5] = assay: Antibacterial activity against Staphylococcus aureus ATCC 29213 treated for 24 hrs followed by compound treated at 2 to 16 times MIC measured after 24 hrs by micro dilution method; type: functional; settings: ATCC 29213, 24 h
Candida albicans = assay: Antifungal activity against Candida albicans ATCC 90028; type: functional
Aspergillus fumigatus = assay: Antifungal activity against Aspergillus fumigatus LSI-II; type: functional
Staphylococcus aureus [6] = assay: Antibacterial activity against methicillin-resistant Staphylococcus aureus 15187 after 24 hrs by micro dilution method; type: functional; settings: Staphylococcus aureus, 15187, 24 h; in short: as §1

Row | SMILES | MIC (Enterococcus [1]) [µg/mL] | IC50 (MOLT-4) [µM] | MBC (Enterococcus [2]) [µg/mL] | IC50 (HL-60) [µM] | MBC (Staphylococcus aureus [3]) [µg/mL] | MIC (Staphylococcus aureus [4]) [µg/mL] | IC50 (PC-3) [µM] | MBC (Staphylococcus aureus [5]) [µg/mL] | MIC (Candida albicans) | MIC (Aspergillus fumigatus) | MIC (Staphylococcus aureus [6]) [µg/mL]
1 | CCCc1cc(Br)c(O)c(-c2cc(CCC)cc(Br)c2O)c1 | 4 (≈ 9.34 µM) | 55 | 8 (≈ 18.7 µM) | 30 | 4 (≈ 9.34 µM) | 4 (≈ 9.34 µM) | 95 | 4 (≈ 9.34 µM) | inactive | inactive | 4 (≈ 9.34 µM)
2 | CCCc1ccc(O)c(-c2cc(CCC)cc(Cl)c2O)c1 | > 256 | > 100 | > 256 | 85 | > 256 | > 256 | > 100 | > 256 | inactive | inactive | > 256
3 | CCCc1ccc(O)c(-c2cc(CCC)cc(Br)c2O)c1 | 16 (≈ 45.8 µM) | > 100 | 32 (≈ 91.6 µM) | > 100 | 16 (≈ 45.8 µM) | 8 (≈ 22.9 µM) | > 100 | 8 (≈ 22.9 µM) | inactive | inactive | 16 (≈ 45.8 µM)
4 | CCCCc1ccc(O)c(-c2cc(CCCC)cc(Cl)c2O)c1 | > 256 | > 100 | > 256 | > 100 | > 256 | > 256 | > 100 | > 256 | inactive | inactive | > 256
5 | CCCc1cc(Cl)c(O)c(-c2cc(CCC)cc(Cl)c2O)c1 | 8 (≈ 23.6 µM) | > 100 | 8 (≈ 23.6 µM) | > 100 | 4 (≈ 11.8 µM) | 4 (≈ 11.8 µM) | > 100 | 4 (≈ 11.8 µM) | inactive | inactive | 4 (≈ 11.8 µM)
6 | CCCCc1ccc(O)c(-c2cc(CCCC)cc(I)c2O)c1 | > 256 | 66 | > 256 | 50 | > 256 | > 256 | 60 | > 256 | inactive | inactive | > 256
7 | CCCCc1ccc(O)c(-c2cc(CCCC)cc(Br)c2O)c1 | 1 (≈ 2.65 µM) | 35 | 2 (≈ 5.3 µM) | 25 | 1 (≈ 2.65 µM) | 2 (≈ 5.3 µM) | 74 | 2 (≈ 5.3 µM) | inactive | inactive | 1 (≈ 2.65 µM)
8 | O=C(O)c1cn(C2CC2)c2cc(N3CCNCC3)c(F)cc2c1=O [CIPROFLOXACIN] | 32 (≈ 96.6 µM) | – | 64 (≈ 193 µM) | – | 8 (≈ 24.1 µM) | 0.25 (≈ 0.754 µM) | – | 0.5 (≈ 1.51 µM) | – | – | 8 (≈ 24.1 µM)
9 | CC[C@H]1OC(=O)[C@H](C)[C@@H](O[C@H]2C[C@@](C)(OC)[C@@H](O)[C@H](C)O2)[C@H](C)[C@@H](O[C@@H]2O[C@H](C)C[C@H](N(C)C)[C@H]2O)[C@](C)(O)C[C@@H](C)C(=O)[C@H](C)[C@@H](O)[C@]1(C)O [ERYTHROMYCIN] | 64 (≈ 87.2 µM) | – | 64 (≈ 87.2 µM) | – | 64 (≈ 87.2 µM) | 0.5 (≈ 0.681 µM) | – | 1 (≈ 1.36 µM) | – | – | 64 (≈ 87.2 µM)
10 | C=CCc1ccc(O)c(-c2cc(CC=C)ccc2O)c1 [MAGNOLOL] | 32 (≈ 120 µM) | 58 | 32 (≈ 120 µM) | 48 | 32 (≈ 120 µM) | 16 (≈ 60.1 µM) | 62 | 32 (≈ 120 µM) | – | – | 32 (≈ 120 µM)
11 | C=CCc1cc(OC)c(O)c(-c2cc(CC=C)cc(OC)c2O)c1 | > 256 | > 100 | > 256 | > 100 | > 256 | > 256 | > 100 | > 256 | 64 µg/mL (≈ 196 µM) | 32 µg/mL (≈ 98 µM) | > 256
12 | C=CCc1cc(O)c(O)c(-c2cc(CC=C)cc(O)c2O)c1 | 16 (≈ 53.6 µM) | > 100 | 32 (≈ 107 µM) | > 100 | 16 (≈ 53.6 µM) | 8 (≈ 26.8 µM) | > 100 | 8 (≈ 26.8 µM) | 128 µg/mL (≈ 429 µM) | 64 µg/mL (≈ 215 µM) | 16 (≈ 53.6 µM)
13 | CCCc1ccc(O)c(-c2cc(CCC)cc(I)c2O)c1 | > 256 | 60 | > 256 | 45 | > 256 | > 256 | 63 | > 256 | inactive | inactive | > 256
14 | CCCCc1cc(Cl)c(O)c(-c2cc(CCCC)cc(Cl)c2O)c1 | 8 (≈ 21.8 µM) | > 100 | 16 (≈ 43.6 µM) | 90 | 8 (≈ 21.8 µM) | 8 (≈ 21.8 µM) | > 100 | 8 (≈ 21.8 µM) | inactive | inactive | 8 (≈ 21.8 µM)
15 | CCCc1cc(I)c(O)c(-c2cc(CCC)cc(I)c2O)c1 | 64 (≈ 123 µM) | 18 | 64 (≈ 123 µM) | 7 | 64 (≈ 123 µM) | 64 (≈ 123 µM) | 7 | 64 (≈ 123 µM) | inactive | inactive | 64 (≈ 123 µM)
16 | O=c1[nH]cc(F)c(=O)[nH]1 [FLUOROURACIL] | – | 3.2 | – | 266 | – | – | 2.1 | – | – | – | –
